Assay [1] can be described thus: inhibitors of TNFa-induced NFkB p65 translocation, primary screen, imaging, HUVEC, MLSMR starter and 10KST1 sets (AID 438;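 active = inhibition above 20% together with a positive visual image hit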;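 note: compound added about 3h40 before a 20 min TNFalpha stimulation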;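 for inhibition: signal is the nuclear over cytoplasmic p65 intensity ratio per well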). As to conditions: HUVEC TNFa-induced p65 nuclear translocation; cell count: measured here: nuclei count (cytotoxicity indicator), at 2.08 µM; inhibition: at 2 µM, stronger effect = higher value, 0% TNFa-plus-vehicle, 100% no-TNFa wells.
The nature of assay [2]: inhibitors of E-selectin induction by TNFa, primary screen, imaging, HUVEC, immunofluorescence, MLSMR starter and 10KST1 sets (AID 487;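 active = visually confirmed hit in the image check and inhibition above 20%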;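 for inhibition: signal is fraction of cell area covered by stained E-selectin grains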;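 for nuclei count: 100% = median nuclei count of all wells on the same plate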). The conditions noted are these: HUVEC TNFalpha-induced E-selectin immunofluorescence imaging, at 2 µM; inhibition: stronger effect = higher value; nuclei count: measured here: cell number, toxicity.
Assay [3] in a line: DUSP6 inhibitors restoring Erk phosphorylation by chemical complementation, primary imaging in DUSP6-transfected HeLa (AID 609).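 For inhibition: phospho-Erk level distribution per well compared with pooled transfected vehicle control wells.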 As to conditions: HeLa MKP-3 transfected, phospho-Erk imaging KS statistic, at 10 µM, cells stimulated with TPA for 15 min.
The target in assay [4] is Dual specificity protein phosphatase 6 (Homo sapiens) (UniProt Q16828). The description is as above. The conditions noted are these: HeLa MKP-3 transfected, phospho-Erk imaging KS statistic; at 10 µM; stronger effect = higher value; cells stimulated with TPA for 15 min.
Assay [5] deals with Voltage-gated potassium channel subunit beta-2 (Rattus norvegicus) (UniProt P62483). The assay can be described thus: KvBeta enzyme negative modulators, primary screen, biochemical, NADPH fluorescence (AID 622;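 active = fluorescence slope higher than the sample average by over 3 SD, cut at about -0.22 in these data, passing the limit was not always enough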;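 note: slope of raw intensity against log time taken from 70 to 1610 s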). As to conditions: recombinant KvBeta, 4-cyanobenzaldehyde reduction, at 10 µM, stronger effect = higher value.
Assay [6] has the same target. Kind of assay: KvBeta positive modulators, primary screen, biochemical, NADPH fluorescence (AID 623;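 active = NADPH fluorescence slope more negative than the mean of all samples by about 3 SD, 99.7% confidence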;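 note: fluorescence intensity change per second fitted from 20 to 320 s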). As to conditions: Recombinant KvBeta, NADPH fluorescence decrease slope, 10 min; at 10 µM; stronger effect = lower value.
Assay [7] concerns the target Muscarinic acetylcholine receptor M4 (Homo sapiens) (UniProt P08173). Kind of assay: compounds altering M4/GIRK thallium flux, either direction, primary screen, M4 allosteric agonist project, cell-based, HEK293 M4/GIRK, BTC-AM (AID 625;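 active = fluorescence slope after compound addition differing from the mean of all tested samples at 99.7% confidence, mostly higher but some lower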;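 note: thallium influx through GIRK channels coupled to M4 in HEK293 cells with BTC-AM dye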). The conditions noted are these: at 10 µM, actives lie on both sides. An outline of the steps:
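Material – HEK293 cells with M4 receptor and GIRK channels · Buffer or medium – pH 7.3 thallium assay buffer · Doses – one dose, 10 µM final · Timing – cells overnight at 37 °C, BTC-AM loading 1 h, reads 2 min total · Measured by – kinetic fluorescence with BTC-AM dye · Controls – carbachol and DMSO controls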

Assay [8] can be described thus: inhibitors of larval lipid processing in zebrafish, primary screen, whole organism, PED6 fluorescence, gall bladder and intestine (AID 686;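 active = a full or partial loss of lipid-probe fluorescence in the fish gall bladder, intestine or both, judged by eye; inactive = no fluorescence loss, or compound toxic to the fish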;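 note: larvae 5 to 7 days old with five fish per well; signal comes from phospholipase A2 cleavage of quenched PED6 carried via bile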). The conditions noted are these: Zebrafish larvae PED6 lipid processing, fluorescence scoring; screened at 20 µM (by protocol). An outline of the steps: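 system = live zebrafish larvae aged 5-7 days, whole organism | probe or stimulus = ingested quenched lipid PED6 at 100 nM | doses = 20 µM single dose | timing = overnight exposure | detection = fluorescence microscopy with visual scoring of gall bladder and intestine | read-out = visual per-well fluorescence inhibition score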

Assay [9] is described as follows: inhibitors of Chlamydomonas gravitaxis, primary screen, whole organism, Chlamydomonas reinhardtii, WT vs cilia-less mutant, absorbance, 96-well (AID 463189;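 active = inhibition at or above 50% relative to wild type and mutant plate controls; inactive = inhibition below 50%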;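 note: 0% = wild type cc124 cells in DMSO and 100% = ciliumless bld1 mutant cells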). As to conditions: OD600 absorbance, 2 days, at 10 µM, stronger effect = higher value.
[10] abbreviates: measured here: cell density z-score.
The mark [11] stands for this setting: measured here: nuclear c-Myc green intensity z-score.
The mark [12] stands for this setting: measured here: nuclear pErk red intensity z-score, stronger effect = higher value.

Twelve compounds from PubChem BioAssay can be followed below.

By inhibition is commonly meant the drop in the measured response relative to a control, in per cent.

The structures appear in SMILES notation. Calls of active or inactive are those of the source.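 Rule for the calls, unless noted: active = compounds giving at least 50% inhibition in the cell-based MKP-3 phosphatase rescue imaging test; inactive = the rest.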

Sequence of Voltage-gated potassium channel subunit beta-2 (Rattus norvegicus) (P62483 whole entry, looked up): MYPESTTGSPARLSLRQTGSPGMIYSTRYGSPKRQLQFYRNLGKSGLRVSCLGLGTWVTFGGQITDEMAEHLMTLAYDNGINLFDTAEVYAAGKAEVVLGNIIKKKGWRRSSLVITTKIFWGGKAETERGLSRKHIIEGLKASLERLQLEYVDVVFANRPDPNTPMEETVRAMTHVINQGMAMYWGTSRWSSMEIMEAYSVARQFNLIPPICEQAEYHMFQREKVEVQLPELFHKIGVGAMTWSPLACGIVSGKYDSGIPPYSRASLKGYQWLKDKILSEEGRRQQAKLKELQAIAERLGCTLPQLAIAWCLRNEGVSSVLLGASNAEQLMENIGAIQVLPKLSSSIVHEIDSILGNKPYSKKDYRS
Sequence of Dual specificity protein phosphatase 6 (Homo sapiens) (Q16828 whole entry, looked up): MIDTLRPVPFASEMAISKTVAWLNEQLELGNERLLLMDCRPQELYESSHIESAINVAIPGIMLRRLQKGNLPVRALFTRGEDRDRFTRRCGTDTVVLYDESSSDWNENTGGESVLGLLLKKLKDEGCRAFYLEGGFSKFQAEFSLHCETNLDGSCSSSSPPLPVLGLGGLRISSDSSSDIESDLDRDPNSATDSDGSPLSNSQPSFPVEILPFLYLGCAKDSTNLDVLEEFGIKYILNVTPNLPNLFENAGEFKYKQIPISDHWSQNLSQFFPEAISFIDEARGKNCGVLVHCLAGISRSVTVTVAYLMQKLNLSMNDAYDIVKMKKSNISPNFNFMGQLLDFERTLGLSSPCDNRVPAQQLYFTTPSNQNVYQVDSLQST
Sequence of Muscarinic acetylcholine receptor M4 (Homo sapiens) (P08173 whole entry, looked up): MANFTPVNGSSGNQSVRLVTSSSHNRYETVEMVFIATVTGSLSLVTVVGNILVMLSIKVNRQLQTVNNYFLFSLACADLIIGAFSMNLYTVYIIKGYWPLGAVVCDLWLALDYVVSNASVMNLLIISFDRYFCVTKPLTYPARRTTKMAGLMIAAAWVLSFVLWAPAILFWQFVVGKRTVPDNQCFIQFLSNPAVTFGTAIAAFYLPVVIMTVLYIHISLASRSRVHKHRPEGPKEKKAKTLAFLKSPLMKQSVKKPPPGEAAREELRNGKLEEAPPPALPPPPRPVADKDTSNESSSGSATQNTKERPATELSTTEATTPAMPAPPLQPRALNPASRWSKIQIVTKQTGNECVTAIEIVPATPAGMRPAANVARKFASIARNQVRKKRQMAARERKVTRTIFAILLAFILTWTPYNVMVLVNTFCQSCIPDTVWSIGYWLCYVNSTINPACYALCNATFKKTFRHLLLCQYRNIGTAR

Turning to `N#Cc1c(NCCCO)nc(-c2ccccc2)c2c1CCCC2`, the cell count in assay [1] amounted to 598. Moreover, the inhibition was -4.5% (inactive) in assay [1], -60.9% (inactive) in assay [2], -0.233% (inactive) in [4] and 0.512% (inactive) in assay [9]. Further, the nuclei count in [2] was 154%. Also, the z-score is -0.266 in [3] (setting [10]), 0.00477 in [3] (setting [11]) and 1.17 in assay [3] (setting [12]). Also, the fluorescence slope in assay [5] was -0.435 (inactive); in assay [7], 0.00541 (inactive). Further, in [6], the NADPH fluorescence slope was -0.000107 (inactive). Moreover, the compound was classed as inactive in [8].

With `CCc1nc(N2CCCC2)c(C#N)c2c1CCCC2`, the cell count in [1] stood at 422. Besides, the inhibition in assay [1] was 2.1% (inactive); in assay [2], -71.3% (inactive); in [4], -6.59% (inactive); in assay [9], -11.4% (inactive). The compound also showed a nuclei count in assay [2] of 118%. Moreover, the z-score is -1.3 in [3] (setting [10]), 0.104 in assay [3] (setting [11]) and 0.215 in [3] (setting [12]). In addition, the figures for the fluorescence slope in [5] and in assay [7] were -0.506 (inactive) and 0.00476 (inactive), respectively. For the same compound, the NADPH fluorescence slope in assay [6] is 3e-05 (inactive). Besides, the compound was classed as inactive in assay [8].

As to `O=C(O)c1cc2cccc(S(=O)(=O)N3CCOCC3)c2cc1O`, in [1], the cell count was found to be 655. The inhibition in assay [1] is -1.8% (inactive); in [2] it was -122% (inactive); in assay [4], -9.66% (inactive); in assay [9] it was -7.07% (inactive). Besides, the nuclei count in [2] was 164%. Besides, the z-score in [3] (setting [10]) is -0.358; in assay [3] (setting [11]) it was 0.0278; in assay [3] (setting [12]), -2.77. In addition, the results for the fluorescence slope in [5] and in [7] were -0.0405 (active) and 0.00567 (inactive), respectively. For the same compound, the NADPH fluorescence slope in [6] was -1e-05 (inactive). The outcome in assay [8] was inactive.

Take `CCCc1cc(Nc2c(C)n(C)n(-c3ccccc3)c2=O)n2c(nc3ccccc32)c1C#N`: the cell count in assay [1] stood at 336. Besides, the inhibition was -3.4% (inactive) in assay [1], -170% (inactive) in assay [2], -6.59% (inactive) in assay [4] and 0.457% (inactive) in assay [9]. The nuclei count in assay [2] amounted to 134%. For the same compound, the z-score was -1.08 in assay [3] (setting [10]), 0.689 in assay [3] (setting [11]) and -0.99 in [3] (setting [12]). Moreover, the fluorescence slope in [5] is -0.48 (inactive); in assay [7], 0.00467 (inactive). Further, the NADPH fluorescence slope in assay [6] was -2.2e-05 (inactive). Moreover, in assay [8], the outcome was inactive.

On to `O=C(COc1ccc(F)cc1)OCCN1CCOCC1`, for which the cell count in [1] was found to be 565. Also, the inhibition in [1] was -8.9% (inactive); in assay [2] it was -82.4% (inactive); in assay [4], -10.6% (inactive); in assay [9] it was -2.61% (inactive). The same compound returned a nuclei count in [2] of 135%. Also, the z-score is -1.31 in [3] (setting [10]), 0.0144 in assay [3] (setting [11]) and 2.07 in [3] (setting [12]). In addition, the values for the fluorescence slope in assay [5] and in [7] were -0.449 (inactive) and 0.00404 (inactive), respectively. The NADPH fluorescence slope in assay [6] was -0.000116 (inactive). For the same compound, in [8], the outcome was inactive.

Take `CC1(C)CC(=O)C(C=NCCN2CCN(CCc3ccccc3)CC2)=C(O)C1`: the cell count in assay [1] turned out to be 367. Besides, the inhibition was -0.8% (inactive) in assay [1], -22.3% (inactive) in assay [2], -2.69% (inactive) in [4] and -9.36% (inactive) in [9]. The nuclei count in assay [2] stood at 94.1%. Moreover, the z-score in assay [3] (setting [10]) was -1.16; in assay [3] (setting [11]), 0.888; in assay [3] (setting [12]), -1.15. Also, the fluorescence slope in assay [5] is -0.506 (inactive); in assay [7] it was 0.00481 (inactive). Besides, in [6], the NADPH fluorescence slope was 1.2e-05 (inactive). Besides, the compound was classed as inactive in [8].

With `N#Cc1c(N2CCOCC2)nc(-c2ccco2)c2c1CCCC2`, the cell count in assay [1] came to 536. Further, the inhibition in [1] was -3% (inactive); in [2] it was -19.5% (inactive); in assay [4], -2.09% (inactive); in [9], 18.9% (inactive). The same compound gave a nuclei count in assay [2] of 96.6%. Besides, the z-score in assay [3] (setting [10]) is 0.112; in [3] (setting [11]) it was 0.592; in assay [3] (setting [12]), -1.17. Besides, the fluorescence slope was -0.412 (inactive) in assay [5] and 0.00398 (inactive) in assay [7]. In addition, the NADPH fluorescence slope in assay [6] was -2e-05 (inactive). For the same compound, the call in [8] was inactive.

Take `Cc1cccc(NC(=O)c2c(C)cc(=O)oc2C)n1`: the cell count in assay [1] amounted to 522. Moreover, the inhibition is -1.7% (inactive) in [1], 26.4% (inactive) in assay [2], 7.93% (inactive) in [4] and -9.96% (inactive) in assay [9]. This compound also returned a nuclei count in assay [2] of 170%. The z-score was 0.944 in assay [3] (setting [10]), 0.403 in [3] (setting [11]) and -0.669 in assay [3] (setting [12]). In addition, the fluorescence slope is -0.374 (inactive) in assay [5] and 0.00509 (inactive) in assay [7]. Moreover, in assay [6], the NADPH fluorescence slope was -3.7e-05 (inactive). In addition, the compound was classed as inactive in assay [8].

On to `COC(=O)c1ccccc1NC(=O)C1COc2ccccc2O1` (stereo unspecified), for which the cell count in [1] stood at 655. The inhibition in [1] is -10% (inactive); in [2], 1.5% (inactive); in assay [4], -0.674% (inactive); in [9], 3.4% (inactive). In [2], the nuclei count is 169%. Further, the z-score in assay [3] (setting [10]) is 1.14; in assay [3] (setting [11]), -0.164; in assay [3] (setting [12]) it was -1.54. Besides, the fluorescence slope in assay [5] is -0.465 (inactive); in assay [7], 0.00637 (inactive). Moreover, in [6], the NADPH fluorescence slope is -5.2e-05 (inactive). For the same compound, the result in assay [8] was inactive.

In the case of `CCOC(=O)C1=C(N)n2c(s/c(=C\c3ccco3)c2=O)=C(C(=O)OC(C)C)C1c1ccco1` (stereo unspecified), the cell count in [1] turned out to be 383. In addition, the inhibition in assay [1] is -7.4% (inactive); in assay [2], -126% (inactive); in assay [4], -4.59% (inactive); in assay [9] it was 27.2% (inactive). This compound also came in with a nuclei count in [2] of 166%. In addition, the z-score in assay [3] (setting [10]) is 0.588; in [3] (setting [11]) it was -1.67; in [3] (setting [12]), 1.18. For the same compound, the results for the fluorescence slope in [5] and in [7] were -0.46 (inactive) and 0.00444 (inactive), respectively. For the same compound, in assay [6], the NADPH fluorescence slope is -7.4e-05 (inactive). The compound was classed as inactive in assay [8].

Turning to `CC(O)CNc1nc2c(c(=O)n(C)c(=O)n2C)n1CCc1ccccc1` (stereo unspecified), the cell count in assay [1] was determined as 710. Further, the inhibition in [1] was -2.3% (inactive); in [2], -92.1% (inactive); in [4], 5.95% (inactive); in assay [9], 23% (inactive). Also, in assay [2], the nuclei count was 180%. Further, the figures for the z-score in assay [3] (setting [10]), in [3] (setting [11]) and in [3] (setting [12]) were 0.422, -1.99 and 1.04, respectively. Also, the fluorescence slope in assay [5] was -0.464 (inactive); in assay [7], 0.00739 (inactive). In addition, the NADPH fluorescence slope in assay [6] is -0.000209 (active). The compound was called inactive in assay [8].

For `CCOC(=O)COn1c(=O)c(-c2ccc(OC)c(OC)c2)[n+]([O-])c2ccccc21`, in [1], the cell count stood at 542. The inhibition is -6% (inactive) in [1], -40.6% (inactive) in assay [2], -1.98% (inactive) in assay [4] and 37.5% (inactive) in assay [9]. The nuclei count in [2] stood at 142%. Also, the z-score in assay [3] (setting [10]) was 0.722; in assay [3] (setting [11]), -0.529; in assay [3] (setting [12]), 0.673. For the same compound, the fluorescence slope in assay [5] is -0.33 (inactive); in assay [7] it was 0.00588 (inactive). Also, the NADPH fluorescence slope in assay [6] was -7.7e-06 (inactive). Also, in [8], the call was inactive.
